Results of several laboratories.
Protocols differ between the studies behind these lines.
Target: Serine/threonine-protein kinase WNK1 (WNK1, Homo sapiens, UniProt Q9H4A3)

SMILES	observed	technique	tested at	remaining binding [%]
CN(C)c1ncc(F)c(-c2cnn3ncccc23)n1	binding	–	1 µM	87
NS(=O)(=O)c1cc(NC(=O)Cc2ccccc2)ccc1Oc1cccc(Cl)c1	cell-free assay	competition with immobilised ligand	1 µM	89
c1cncc(-c2cccc(Nc3nccc(NC4CCCCC4)n3)c2)c1	binding	competition with immobilised ligand	10 µM	87
CC(C)CC(=O)N1CCc2nc(-c3ccc(Br)cc3)nc(N(C)Cc3ccccc3)c2C1	cell-free assay	competition with immobilised ligand	0.1 µM	100
COc1ccnn2ncc(-c3ccnc(N(C)C)n3)c12	binding	–	1 µM	100
COc1cnc(Nc2cccc(S(N)(=O)=O)c2)nc1N1CCN(c2ccccc2)CC1	binding	competition with immobilised ligand	1 µM	88
CC1CCCN1c1nccc(-c2cnn3ncccc23)n1 (stereo not shown)	binding	–	1 µM	98
CN(C)C(=O)Cn1cc(-c2nc([C@@](C)(c3ccc(-c4cnc(N)nc4)cc3)C3CC3)no2)cn1	cell-free assay	competition with immobilised ligand	1 µM	94
O=C(NCCCN1CCOCC1)c1ccc(Nc2nccc(-c3cc4ccccc4s3)n2)cc1	binding	competition with immobilised ligand	1 µM	98
CN(C)c1nccc(-c2cnc3ncccn23)n1	binding	–	1 µM	100
CC(C)(O)c1cncc(-c2nc3ccc(F)cc3n2C2CC2)c1	cell-free assay	competition with immobilised ligand	1 µM	100
O=C(NCCCN1CCOCC1)c1ccc(Nc2ncc(Cl)c(-c3ccc(Cl)s3)n2)cc1	binding	competition with immobilised ligand	1 µM	89
CS(=O)(=O)N1CCCC(NC(=O)[C@H](CCC2CCCCC2)NC(=O)c2ccc(CNC(=O)c3cnc4ccccn34)cc2)C1 (stereo partly shown)	cell-free assay	competition with immobilised ligand	0.1 µM	99
CN(C)c1nccc(-c2cnn3ncccc23)n1	binding	–	1 µM	100
COc1ncc2cc3ccccc3nc2c1C#N	cell-free assay	competition with immobilised ligand	5 µM	95
O=C(Nc1c[nH]nc1C(=O)NC1CCNCC1)c1cc(F)cc(F)c1	binding	competition with immobilised ligand	1 µM	100
O=C(c1ccc(Nc2nccc(-c3cc4ccccc4s3)n2)cc1)N1CCC(N2CCCC2)CC1	binding	competition with immobilised ligand	1 µM	88
C[C@H]1CCN(c2nccc(-c3cnn4ncccc34)n2)C1	binding	–	1 µM	91
O=C1NC(c2ccccn2)Sc2ccccc21 (stereo not shown)	cell-free assay	competition with immobilised ligand	1 µM	91
